Reference: ChEMBL document CHEMBL1154715, “Identification of benzofuro[2,3-b]quinoline derivatives as a new class of antituberculosis agents” (Eur J Med Chem, 2010)
≈ marks a conversion by molar mass, not a printed value.

Experiments:
[1] = test system: Mycobacterium tuberculosis; test: Antitubercular activity against Mycobacterium tuberculosis H37Rv ATCC 27294 by microplate Alamar blue assay; type: functional
Procedure, shortened: (§1)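 M. tuberculosis H37Rv (ATCC 27294) in BACTEC 12B medium; broth microdilution, Microplate Alamar Blue readout. MIC taken as lowest concentration giving 90% reduction in fluorescence versus controls.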

[2] = test system: Vero; test: Cytotoxicity against african green monkey Vero cells after 72 hrs by MTT assay; type: cell-based, Chlorocebus sabaeus
[3] = Selectivity index, ratio of IC50 for african green monkey Vero cells to MIC for Mycobacterial tuberculosis H37Rv ATCC 27294; type: functional
Procedure, shortened: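 SI calculated as IC50/MIC, where MIC (H37Rv, Alamar Blue microdilution in BACTEC 12B medium) is the lowest concentration cutting fluorescence 90% versus controls.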

[4] = test system: MCF7; test: Cytotoxicity against human MCF7 cells at 20 ug/ml after 48 hrs by SRB assay; type: functional
Procedure, shortened: (§2)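 MCF7, NCI-H460 and SF-268 cells were kept in RPMI-1640 with 5% fetal bovine serum, then seeded and preincubated in microtiter plates. Compound was added at two fixed concentrations and incubated for 48 h. The endpoint was sulforhodamine B protein staining, reported as percent growth of treated cells relative to untreated controls.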

[5] = test system: MCF7; test: Cytotoxicity against human MCF7 cells at 4 ug/ml after 48 hrs by SRB assay; type: functional; procedure, shortened: as §2
[6] = test system: NCI-H460; test: Cytotoxicity against human NCI-H460 cells at 20 ug/ml after 48 hrs by SRB assay; type: functional; procedure, shortened: as §2
[7] = test system: NCI-H460; test: Cytotoxicity against human NCI-H460 cells at 4 ug/ml after 48 hrs by SRB assay; type: functional; procedure, shortened: as §2
[8] = test system: SF-268; test: Cytotoxicity against human SF268 cells at 20 ug/ml after 48 hrs by SRB assay; type: functional; procedure, shortened: as §2
[9] = test system: SF-268; test: Cytotoxicity against human SF268 cells at 4 ug/ml after 48 hrs by SRB assay; type: functional; procedure, shortened: as §2
[10] = test system: Mycobacterium tuberculosis; test: Antitubercular activity against Mycobacterium tuberculosis H37Rv ATCC 27294 at <0.2 ug/ml by microplate Alamar blue assay; type: functional; procedure, shortened: as §1

Compound: c1ccc(Nc2c3ccccc3nc3oc4ccccc4c23)cc1
- MIC [1]: 5.35 mg/L (≈ 17.2 µM)
- IC50 [2]: 6.14 mg/L (≈ 19.8 µM)
- Selectivity Index [3]: 1.15
- Activity [4]: 44%
- Activity [5]: 118%
- Activity [6]: 53%
- Activity [7]: 104%
- Activity [8]: 76%
- Activity [9]: 118%

Compound: CCOc1c2ccccc2nc2oc3ccccc3c12
- MIC [1]: 1.44 mg/L (≈ 5.47 µM)
- IC50 [2]: 10.34 mg/L (≈ 39.3 µM)
- Selectivity Index [3]: 7.18
- Activity [4]: 77%
- Activity [5]: 99%
- Activity [6]: 84%
- Activity [7]: 92%
- Activity [8]: 90%
- Activity [9]: 86%

Compound: CC(=O)c1ccc(Nc2c3ccccc3nc3oc4ccccc4c23)cc1
- MIC [1]: 14.6 mg/L (≈ 41.3 µM)
- Activity [4]: 49%
- Activity [5]: 106%
- Activity [6]: 20%
- Activity [7]: 64%
- Activity [8]: 63%
- Activity [9]: 109%

Compound: COc1ccc(Nc2c3ccccc3nc3oc4ccccc4c23)cc1
- MIC [1]: 2.63 mg/L (≈ 7.73 µM)
- IC50 [2]: 3.63 mg/L (≈ 10.7 µM)
- Selectivity Index [3]: 1.38
- Activity [4]: 35%
- Activity [5]: 109%
- Activity [6]: 17%
- Activity [7]: 83%
- Activity [8]: 87%
- Activity [9]: 111%

Compound: CC(=O)c1ccc(Oc2c3ccccc3nc3oc4ccccc4c23)cc1
- MIC [1]: > 100 mg/L
- Activity [4]: 88%
- Activity [5]: 100%
- Activity [6]: 62%
- Activity [7]: 104%
- Activity [8]: 100%
- Activity [9]: 104%

Compound: Nc1c2ccccc2nc2oc3ccccc3c12
- MIC [1]: > 100 mg/L
- Activity [4]: 113%
- Activity [5]: 114%
- Activity [6]: 107%
- Activity [7]: 110%
- Activity [8]: 72%
- Activity [9]: 84%

Compound: CNc1c2ccccc2nc2oc3ccccc3c12
- MIC [1]: < 0.2 mg/L
- IC50 [2]: 5.55 mg/L (≈ 22.4 µM)
- Selectivity Index [3]: >27.75
- Activity [4]: 99%
- Activity [5]: 100%
- Activity [6]: 99%
- Activity [7]: 102%
- Activity [8]: 86%
- Activity [9]: 98%

Compound: CN(C)c1c2ccccc2nc2oc3ccccc3c12
- MIC [1]: < 0.2 mg/L
- IC50 [2]: > 30 mg/L
- Selectivity Index [3]: >150
- Activity [4]: 48%
- Activity [5]: 87%
- Activity [6]: 76%
- Activity [7]: 108%
- Activity [8]: 91%
- Activity [9]: 102%

Compound: COc1c2ccccc2nc2oc3ccccc3c12
- inhibition (INH) [10]: 99%
- MIC [1]: < 0.2 mg/L
- IC50 [2]: 11.77 mg/L (≈ 47.2 µM)
- Selectivity Index [3]: >58.85
- Activity [4]: 92%
- Activity [5]: 102%
- Activity [6]: 68%
- Activity [7]: 90%
- Activity [8]: 98%
- Activity [9]: 98%

Compound: COc1cccc(Nc2c3ccccc3nc3oc4ccccc4c23)c1
- MIC [1]: 17.8 mg/L (≈ 52.4 µM)
- Activity [4]: 84%
- Activity [5]: 107%
- Activity [6]: 46%
- Activity [7]: 99%
- Activity [8]: 60%
- Activity [9]: 97%

Compound: c1ccc(Oc2c3ccccc3nc3oc4ccccc4c23)cc1
- MIC [1]: > 100 mg/L
- Activity [4]: 64%
- Activity [5]: 94%
- Activity [6]: 91%
- Activity [7]: 99%
- Activity [8]: 108%
- Activity [9]: 108%

Compound: CO[C@H]1/C=C/O[C@@]2(C)Oc3c(C)c(O)c4c(O)c(c(/C=N/N5CCN(C)CC5)c(O)c4c3C2=O)NC(=O)/C(C)=C\C=C\[C@H](C)[C@H](O)[C@@H](C)[C@@H](O)[C@@H](C)[C@H](OC(C)=O)[C@@H]1C [RIFAMPIN]
- MIC [1]: 0.125 mg/L (≈ 0.152 µM)
- IC50 [2]: 100 mg/L (≈ 122 µM)
- Selectivity Index [3]: 400
